Experimental data published in ChEMBL document CHEMBL1681754, “Synthesis, structure, molecular docking, and structure-activity relationship analysis of enamines: 3-aryl-4-alkylaminofuran-2(5H)-ones as potential antibacterials” (Bioorg Med Chem, 2011).
Values after ≈ are worked out from the molar mass of the structure shown.

Columns and labels:
Streptococcus pneumoniae = assay: Antimicrobial activity against Streptococcus pneumoniae R6 by broth microdilution method; format: functional
[1] = Inhibition of Staphylococcus aureus tyrosyl-tRNA synthetase by aminoacylation assay
Procedure, shortened: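 S. aureus TyrRS overexpressed in E. coli and purified (~98% by SDS–PAGE). Enzyme (0.2 nM) preincubated with a range of inhibitor concentrations for 10 min at room temperature, then prewarmed mix added at 37 °C. TCA-precipitated charged tRNA counted by scintillation; IC₅₀ is the concentration halving activity.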

Candida albicans = assay: Antimicrobial activity against Candida albicans ATCC 10231 after 48 hrs by MTT assay; format: functional; details: ATCC 10231, 48 h
Procedure, shortened: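 Antifungal MTT colorimetric microdilution in RPMI-1640 medium. Compounds serially diluted in sterile medium (50% v/v DMSO in PBS). Inoculum approx. 10⁵ cfu/mL, plates at 27 °C for 48 h. Then PBS with 2 mg/mL MTT added, 4–5 h at room temperature. After a further 12 h, OD read at 550 nm to give MIC₅₀.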

Escherichia coli = assay: Antimicrobial activity against Escherichia coli ATCC 35218 after 24 hrs by MTT assay; format: functional; details: ATCC 35218, 24 h
Procedure, shortened: (§1)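 MTT colorimetric broth microdilution in LB medium. Compounds serially diluted in sterile medium (50% v/v DMSO in PBS). Inoculum approx. 10⁵ cfu/mL, 37 °C for 24 h. Then 50 µL PBS with 2 mg/mL MTT added per well, 4–5 h at room temperature. After a further 12 h at room temperature, OD read at 550 nm to give MIC₅₀.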

Bacillus subtilis = assay: Antimicrobial activity against Bacillus subtilis ATCC 6633 after 24 hrs by MTT assay; format: functional; details: ATCC 6633, 24 h; procedure, shortened: as §1
Staphylococcus aureus = assay: Antimicrobial activity against Staphylococcus aureus ATCC 25923 after 24 hrs by MTT assay; format: functional; details: ATCC 25923, 24 h; procedure, shortened: as §1

MIC (Streptococcus pneumoniae) [µg/mL] | IC50 [1] [µM] | MIC50 (Candida albicans) [µg/mL] | MIC50 (Escherichia coli; read-out: MIC50) [µg/mL] | MIC50 (Bacillus subtilis) [µg/mL] | MIC50 (Staphylococcus aureus) [µg/mL] | MIC50 (Escherichia coli) [µg/mL] | Structure (SMILES)
 | 8.9 | 83.9 (≈ 280 µM) | > 100 | > 100 | 25.3 (≈ 84.4 µM) |  | O=C1OCC(NCc2ccccc2)=C1c1cccc(Cl)c1
 |  | 49.8 (≈ 162 µM) | > 100 | 50 (≈ 162 µM) | 37.1 (≈ 120 µM) |  | O=C1OCC(N2CCCC2)=C1c1ccc(Br)cc1
 | 7.7 | 74.4 (≈ 231 µM) | > 100 | > 100 | 21.8 (≈ 67.7 µM) |  | O=C1OCC(N2CCCCC2)=C1c1ccc(Br)cc1
 |  | 89.7 (≈ 277 µM) | > 100 | 91.8 (≈ 283 µM) | 42.6 (≈ 131 µM) |  | O=C1OCC(N2CCOCC2)=C1c1ccc(Br)cc1
 |  | 77.4 (≈ 239 µM) | > 100 | 78.5 (≈ 243 µM) | 54.7 (≈ 169 µM) |  | O=C1OCC(N2CCNCC2)=C1c1ccc(Br)cc1
 | 3.3 | 3.5 (≈ 9.53 µM) | > 100 | 24.7 (≈ 67.3 µM) | 9.7 (≈ 26.4 µM) |  | O=C1OCC(NCCN2CCOCC2)=C1c1ccc(Br)cc1
 | 14.5 | 62.8 (≈ 187 µM) | > 100 | 86.7 (≈ 258 µM) | 27.8 (≈ 82.7 µM) |  | O=C1OCC(NC2CCCCC2)=C1c1ccc(Br)cc1
 |  | > 100 | > 100 | > 100 | 87.2 (≈ 294 µM) |  | CCCNC1=C(c2ccc(Br)cc2)C(=O)OC1
 |  | > 100 | > 100 | > 100 | > 100 |  | CCCCNC1=C(c2ccc(Br)cc2)C(=O)OC1
 |  | > 100 | > 100 | > 100 | > 100 |  | CN(C)C1=C(c2ccc(Br)cc2)C(=O)OC1
 |  | > 100 | > 100 | > 100 | 57.6 (≈ 167 µM) |  | O=C1OCC(NCc2ccccc2)=C1c1ccc(Br)cc1
 | 0.12 | 5.2 (≈ 13.3 µM) | 79.4 (≈ 203 µM) | 9.5 (≈ 24.3 µM) | 0.42 (≈ 1.08 µM) |  | O=C1OCC(NNc2ccc([N+](=O)[O-])cc2)=C1c1ccc(Br)cc1
 | 0.86 | 21.3 (≈ 66 µM) | > 100 | 27.9 (≈ 86.4 µM) | 3.2 (≈ 9.91 µM) |  | O=C1OCC(NCCN2CCOCC2)=C1c1cccc(Cl)c1
 |  | > 100 | > 100 | > 100 | 52.4 (≈ 208 µM) |  | CCCNC1=C(c2cccc(Cl)c2)C(=O)OC1
 |  | 9.08 (≈ 34.2 µM) | > 100 | > 100 | > 100 |  | CCCCNC1=C(c2cccc(Cl)c2)C(=O)OC1
 |  | > 100 | > 100 | > 100 | > 100 |  | CCCCNC1=C(c2ccc(OC)c(OC)c2)C(=O)OC1

The remaining lines, values behind:

Structure (SMILES) | MIC (Streptococcus pneumoniae) [µg/mL] | IC50 [1] [µM] | MIC50 (Candida albicans) [µg/mL] | MIC50 (Escherichia coli; read-out: MIC50) [µg/mL] | MIC50 (Bacillus subtilis) [µg/mL] | MIC50 (Staphylococcus aureus) [µg/mL] | MIC50 (Escherichia coli) [µg/mL]
N[C@@H](Cc1ccc(O)cc1)C(=O)N[C@H](C(=O)O)[C@H]1[C@H](O)[C@](O)(CO)[C@@H](O)CN1O | > 64 | 0.003 |  |  |  |  | 
O=C1OCC(NNc2ccc([N+](=O)[O-])cc2)=C1c1ccccc1 |  | 0.24 | 13.1 (≈ 42.1 µM) | > 100 | 15.6 (≈ 50.1 µM) | 0.85 (≈ 2.73 µM) | 
O=C1OCC(N2CCCC2)=C1c1ccc(Cl)cc1 |  |  | > 100 | > 100 | > 100 | 88.4 (≈ 335 µM) | 
O=C1OCC(N2CCCC2)=C1c1cccc(Cl)c1 |  | 5.6 | 71.2 (≈ 270 µM) | > 100 | 87.4 (≈ 331 µM) | 12.6 (≈ 47.8 µM) | 
O=C1OCC(N2CCCCC2)=C1c1cccc(Cl)c1 |  | 2.8 | 33.1 (≈ 119 µM) | > 100 | 41.6 (≈ 150 µM) | 7.5 (≈ 27 µM) | 
O=C1OCC(N2CCOCC2)=C1c1cccc(Cl)c1 |  | 10.8 | 74.6 (≈ 267 µM) | > 100 | 93.1 (≈ 333 µM) | 25.7 (≈ 91.9 µM) | 
O=C1OCC(N2CCNCC2)=C1c1cccc(Cl)c1 |  |  | > 100 | > 100 | > 100 | 37.4 (≈ 134 µM) | 
CN1CCN(C2=C(c3cccc(Cl)c3)C(=O)OC2)CC1 |  |  | > 100 | > 100 | > 100 | 65.2 (≈ 223 µM) | 
COc1ccc(C2=C(N3CCCC3)COC2=O)cc1OC |  |  | > 100 | > 100 | > 100 | > 100 | 
COc1ccc(C2=C(N3CCCCC3)COC2=O)cc1OC |  |  | > 100 | > 100 | > 100 | > 100 | 
COc1ccc(C2=C(N3CCOCC3)COC2=O)cc1OC |  |  | > 100 | > 100 | > 100 | > 100 | 
COc1ccc(C2=C(N3CCNCC3)COC2=O)cc1OC |  |  | > 100 | > 100 | > 100 | > 100 | 
COc1ccc(C2=C(NC3CCCCC3)COC2=O)cc1OC |  |  | > 100 | > 100 | > 100 | > 100 | 
COc1ccc(C2=C(NCCN3CCOCC3)COC2=O)cc1OC |  |  | > 100 | > 100 | > 100 | 68.3 (≈ 196 µM) | 
COc1ccc(C2=C(NCc3ccccc3)COC2=O)cc1OC |  |  | > 100 | > 100 | > 100 | > 100 | 
CN(C)C1=C(c2cccc(Br)c2)C(=O)OC1 |  |  | > 100 | > 100 | > 100 | 61.4 (≈ 218 µM) | 
NC[C@H]1O[C@H](O[C@H]2[C@H](O)[C@@H](O[C@H]3O[C@H](CO)[C@@H](O)[C@H](N)[C@H]3O)[C@H](N)C[C@@H]2N)[C@H](O)[C@@H](O)[C@@H]1O [KANAMYCIN] |  |  |  |  | 0.43 (≈ 0.888 µM) | 1 (≈ 2.06 µM) | 
CC(=O)N1CCN(c2ccc(OCC3COC(Cn4ccnc4)(c4ccc(Cl)cc4Cl)O3)cc2)CC1 (stereo not given) [KETOCONAZOLE] |  |  | 4.4 (≈ 8.28 µM) |  |  |  | 
CC1(C)S[C@@H]2[C@H](NC(=O)Cc3ccccc3)C(=O)N2[C@H]1C(=O)O [PENICILLIN G] |  |  |  |  |  |  | 2.5 (≈ 7.48 µM)
